Several values for one entry are separate records, joined by “and”; a condition that tells them apart may be missing. Equal values may be shown once.
The compounds below were run on HEK-293T (assay: Multiplex assay against HEK293T). Details: human, 12 h, 1 µM, compound concentration 1 uM.
Assay type: toxicity, cell-based
Procedure, shortened: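 Per cents of healthy-nucleus cells form the tubulin, mitochondrial-mass and membrane-permeability phenotype values. Live cells were stained at seeding with Hoechst33342, BioTracker Green Microtubule Cytoskeleton Dye, MitoTracker Red and Annexin V Alexa Fluor 680. After compound addition they were imaged on a CQ1 microscope at 37°C and 5% CO2, and CellPathfinder machine-learning gating split them into Hoechst high-intensity objects or normal cells, normal cells into healthy, pyknosed or fragmented nuclei, and pyknosed cells into mitotic or apoptotic.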
In the case of COc1ccccc1N1CCN(CCCCNC(=O)c2ccc3ccccc3c2)CC1.Cl, the “Population Apoptotic (%)” value is reported as 45% and 36%, the “Population Fragmented Nuclei (%)” value is reported as 7% and 6% and the “Population Healthy Nuclei (%)” value is reported as 81% and 79%. The “Population Hoechst High Intensity Objects (%)” value was 6% and 5%, the “Population Mitochondria Different-Phenotype (%)” value was 53% and 76% and the “Population Mitotic Cells (%)” value was 54% and 63%. For the same compound, the “Population Normal (%)” value was 93% and 94%, the “Population Tubulin-Different-Phenotype (%)” value was 41% and 35% and the “Total Cell Count” value was 430 and 354.
With O=C(Nc1cc(-c2ccccc2)nn1-c1ccccc1F)c1ccc([N+](=O)[O-])cc1 the “Population Apoptotic (%)” value was 33% and 37%, the “Population Fragmented Nuclei (%)” value was 7% and 6% and the “Population Healthy Nuclei (%)” value was 78% and 83%. For the same compound, the “Population Hoechst High Intensity Objects (%)” value was 9% and 6%, the “Population Membrane Permeable-Phenotype (%)” value was 0% and the “Population Mitochondria Different-Phenotype (%)” value was 31% and 48%. The “Population Mitotic Cells (%)” value was 66% and 62%, the “Population Normal (%)” value was 90% and 94% and the “Population Pyknosed Nuclei (%)” value was 13% and 9%. The “Population Tubulin-Different-Phenotype (%)” value was 19% and the “Total Cell Count” value was 402 and 417.

Same assay, conditions: human, 12 h, 10 µM, compound concentration 10 uM
COc1ccccc1N1CCN(CCCCNC(=O)c2ccc3ccccc3c2)CC1.Cl was tested, and the “Population Apoptotic (%)” value was 71% and 70%, the “Population Fragmented Nuclei (%)” value was 4% and 7% and the “Population Healthy Nuclei (%)” value was 69% and 75%. The “Population Hoechst High Intensity Objects (%)” value was 16% and 15%, the “Population Mitochondria Different-Phenotype (%)” value was 90% and 93% and the “Population Mitotic Cells (%)” value was 28% and 29%. For the same compound, the “Population Normal (%)” value was 83% and 84%, the “Population Tubulin-Different-Phenotype (%)” value was 75% and 72% and the “Total Cell Count” value was 321 and 256.
O=C(Nc1cc(-c2ccccc2)nn1-c1ccccc1F)c1ccc([N+](=O)[O-])cc1 was tested, and the “Population Apoptotic (%)” value was 37% and 44%, the “Population Fragmented Nuclei (%)” value was 10% and 6% and the “Population Healthy Nuclei (%)” value was 71% and 73%. For the same compound, the “Population Hoechst High Intensity Objects (%)” value was 5% and 6%, the “Population Membrane Permeable-Phenotype (%)” value was 0% and the “Population Mitochondria Different-Phenotype (%)” value was 41% and 65%. The “Population Mitotic Cells (%)” value was 62% and 55%, the “Population Normal (%)” value was 94% and 93% and the “Population Pyknosed Nuclei (%)” value was 17% and 20%. The “Population Tubulin-Different-Phenotype (%)” value was 40% and 45% and the “Total Cell Count” value was 342 and 367.

Same assay, conditions: human, 24 h, 1 µM, compound concentration 1 uM
With COc1ccccc1N1CCN(CCCCNC(=O)c2ccc3ccccc3c2)CC1.Cl the “Population Apoptotic (%)” value was 27% and 36%, the “Population Fragmented Nuclei (%)” value was 8% and 7% and the “Population Healthy Nuclei (%)” value was 78% and 82%. For the same compound, the “Population Hoechst High Intensity Objects (%)” value was 6%, the “Population Mitochondria Different-Phenotype (%)” value was 38% and 62% and the “Population Mitotic Cells (%)” value was 72% and 63%. The “Population Normal (%)” value was 93%, the “Population Tubulin-Different-Phenotype (%)” value was 32% and 26% and the “Total Cell Count” value was 561 and 444.
For O=C(Nc1cc(-c2ccccc2)nn1-c1ccccc1F)c1ccc([N+](=O)[O-])cc1, the “Population Apoptotic (%)” value was 33% and 35%, the “Population Fragmented Nuclei (%)” value was 8% and 12% and the “Population Healthy Nuclei (%)” value was 78%. For the same compound, the “Population Hoechst High Intensity Objects (%)” value was 4%, the “Population Membrane Permeable-Phenotype (%)” value was 0% and 1% and the “Population Mitochondria Different-Phenotype (%)” value was 21% and 31%. The “Population Mitotic Cells (%)” value was 66% and 64%, the “Population Normal (%)” value was 95% and the “Population Pyknosed Nuclei (%)” value was 12% and 8%. For the same compound, the “Population Tubulin-Different-Phenotype (%)” value was 17% and 16% and the “Total Cell Count” value was 481 and 530.

Same assay, conditions: human, 24 h, 10 µM, compound concentration 10 uM
In the case of COc1ccccc1N1CCN(CCCCNC(=O)c2ccc3ccccc3c2)CC1.Cl, the “Population Apoptotic (%)” value is reported as 56% and 60%, the “Population Fragmented Nuclei (%)” value is reported as 7% and 10% and the “Population Healthy Nuclei (%)” value is reported as 74% and 69%. For the same compound, the “Population Hoechst High Intensity Objects (%)” value was 13% and 17%, the “Population Mitochondria Different-Phenotype (%)” value was 96% and 94% and the “Population Mitotic Cells (%)” value was 43% and 39%. The “Population Normal (%)” value was 86% and 82%, the “Population Tubulin-Different-Phenotype (%)” value was 87% and 66% and the “Total Cell Count” value was 393 and 276.
With O=C(Nc1cc(-c2ccccc2)nn1-c1ccccc1F)c1ccc([N+](=O)[O-])cc1 the “Population Apoptotic (%)” value was 15% and 22%, the “Population Fragmented Nuclei (%)” value was 9% and 7% and the “Population Healthy Nuclei (%)” value was 77% and 83%. The “Population Hoechst High Intensity Objects (%)” value was 2% and 3%, the “Population Membrane Permeable-Phenotype (%)” value was 0% and the “Population Mitochondria Different-Phenotype (%)” value was 35% and 47%. The “Population Mitotic Cells (%)” value was 84% and 77%, the “Population Normal (%)” value was 97% and 96% and the “Population Pyknosed Nuclei (%)” value was 13% and 8%. The “Population Tubulin-Different-Phenotype (%)” value was 35% and 33% and the “Total Cell Count” value was 434 and 482.

Same assay, conditions: human, 48 h, 1 µM, compound concentration 1 uM
COc1ccccc1N1CCN(CCCCNC(=O)c2ccc3ccccc3c2)CC1.Cl was tested, and the “Population Apoptotic (%)” value was 20% and 46%, the “Population Healthy Nuclei (%)” value was 81% and 78% and the “Population Hoechst High Intensity Objects (%)” value was 3% and 5%. For the same compound, the “Population Mitochondria Different-Phenotype (%)” value was 34% and 37%, the “Population Mitotic Cells (%)” value was 79% and 53% and the “Population Normal (%)” value was 96% and 94%. The “Population Tubulin-Different-Phenotype (%)” value was 20% and 22% and the “Total Cell Count” value was 841 and 635.
In the case of O=C(Nc1cc(-c2ccccc2)nn1-c1ccccc1F)c1ccc([N+](=O)[O-])cc1, the “Population Apoptotic (%)” value is reported as 17% and 33%, the “Population Fragmented Nuclei (%)” value is reported as 13% and 17% and the “Population Healthy Nuclei (%)” value is reported as 79% and 74%. For the same compound, the “Population Hoechst High Intensity Objects (%)” value was 3% and 2%, the “Population Membrane Permeable-Phenotype (%)” value was 2% and the “Population Mitochondria Different-Phenotype (%)” value was 14% and 15%. The “Population Mitotic Cells (%)” value was 82% and 66%, the “Population Normal (%)” value was 96% and 97% and the “Population Pyknosed Nuclei (%)” value was 7%. The “Population Tubulin-Different-Phenotype (%)” value was 9% and 11% and the “Total Cell Count” value was 893 and 799.

Same assay, conditions: human, 48 h, 10 µM, compound concentration 10 uM
In the case of COc1ccccc1N1CCN(CCCCNC(=O)c2ccc3ccccc3c2)CC1.Cl, the “Population Apoptotic (%)” value is reported as 60% and 78%, the “Population Fragmented Nuclei (%)” value is reported as 8% and the “Population Healthy Nuclei (%)” value is reported as 77% and 78%. For the same compound, the “Population Hoechst High Intensity Objects (%)” value was 8% and 10%, the “Population Mitochondria Different-Phenotype (%)” value was 88% and 92% and the “Population Mitotic Cells (%)” value was 40% and 21%. The “Population Normal (%)” value was 91% and 89%, the “Population Tubulin-Different-Phenotype (%)” value was 73% and 71% and the “Total Cell Count” value was 519 and 329.
In the case of O=C(Nc1cc(-c2ccccc2)nn1-c1ccccc1F)c1ccc([N+](=O)[O-])cc1, the “Population Apoptotic (%)” value is reported as 22% and 20%, the “Population Fragmented Nuclei (%)” value is reported as 12% and 15% and the “Population Healthy Nuclei (%)” value is reported as 77%. The “Population Hoechst High Intensity Objects (%)” value was 2% and 3%, the “Population Membrane Permeable-Phenotype (%)” value was 2% and 1% and the “Population Mitochondria Different-Phenotype (%)” value was 19% and 27%. For the same compound, the “Population Mitotic Cells (%)” value was 77% and 79%, the “Population Normal (%)” value was 97% and 96% and the “Population Pyknosed Nuclei (%)” value was 9% and 6%. The “Population Tubulin-Different-Phenotype (%)” value was 23% and 26% and the “Total Cell Count” value was 671 and 666.

Reference: ChEMBL document CHEMBL5724801, “EUbOPEN Chemogenomics Library - Multiplex” (2024)
